EC50 and inhibition data for 3 molecules are collected here from ChEMBL document CHEMBL3046428, “Isolation, characterization and antifungal activity of major constituents of the Himalayan lichen Parmelia reticulata Tayl” (2011).

Common to all, as to format: functional
Experiment [1] has as its system Globisporangium debaryanum. Description: Antifungal activity against Pythium debaryanum assessed as growth inhibition by poisoned food technique. To be noted: read-out: ED50 (the source's name). In outline:
(§1)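 ED50 from poisoned-food growth inhibition on PDA at 250, 125 and 62.5 μg/mL in medium, with an acetone control. Plates were inoculated with a 5 mm mycelial disc, incubated at 28 °C, and colony diameter was measured in quadruplicate. Percent inhibition was corrected by Abbott's formula, using a correction factor from the 9 cm dish diameter, and ED50 (μg/mL) was derived by probit analysis.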

Experiment [2] deals with Globisporangium debaryanum. Description: Antifungal activity against Pythium debaryanum assessed as growth inhibition at 62.5 ug/ml by poisoned food technique. An outline of the steps: (§2)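 Poisoned-food assay on PDA. Test material was diluted in acetone and mixed into molten medium at final 250, 125 or 62.5 μg/mL, with 1 mL acetone as control. Plates received a 5 mm mycelial disc from the front of a 2-week-old colony and were incubated at 28 °C until control growth was nearly complete. Colony diameter was measured, giving %I = (C−T)/C×100. Mean ± SD of four replicates.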

The test system of experiment [3] is Globisporangium debaryanum. Description: Antifungal activity against Pythium debaryanum assessed as growth inhibition at 125 ug/ml by poisoned food technique. An outline of the steps: as §2
Experiment [4] deals with Globisporangium debaryanum. Kind of experiment: Antifungal activity against Pythium debaryanum assessed as growth inhibition at 250 ug/ml by poisoned food technique. An outline of the steps: as §2
Experiment [5] deals with Pythium aphanidermatum. Kind of experiment: Antifungal activity against Pythium aphanidermatum assessed as growth inhibition by poisoned food technique. To be noted: read-out: ED50 (the source's name). An outline of the steps: as §1
The subject of experiment [6] is Pythium aphanidermatum. Kind of experiment: Antifungal activity against Pythium aphanidermatum assessed as growth inhibition at 62.5 ug/ml by poisoned food technique. In outline: as §2
Experiment [7] deals with Pythium aphanidermatum. Kind of experiment: Antifungal activity against Pythium aphanidermatum assessed as growth inhibition at 125 ug/ml by poisoned food technique. An outline of the steps:
as §2

Experiment [8] deals with Pythium aphanidermatum. Kind of experiment: Antifungal activity against Pythium aphanidermatum assessed as growth inhibition at 250 ug/ml by poisoned food technique. An outline of the steps:
as §2

Experiment [9] relates to Fusarium udum. Kind of experiment: Antifungal activity against Fusarium udum assessed as growth inhibition by poisoned food technique. As to conditions: read-out: ED50 (the source's name). In outline: as §1
Experiment [10] concerns Fusarium udum. Kind of experiment: Antifungal activity against Fusarium udum assessed as growth inhibition at 62.5 ug/ml by poisoned food technique. In outline:
as §2

Experiment [11] deals with Fusarium udum. Description: Antifungal activity against Fusarium udum assessed as growth inhibition at 125 ug/ml by poisoned food technique. In outline:
as §2

The subject of experiment [12] is Fusarium udum. Kind of experiment: Antifungal activity against Fusarium udum assessed as growth inhibition at 250 ug/ml by poisoned food technique. An outline of the steps:
as §2

Experiment [13] has as its system Macrophomina phaseolina. Kind of experiment: Antifungal activity against Rhizoctonia bataticola assessed as growth inhibition by poisoned food technique. To be noted: read-out: ED50 (the source's name). An outline of the steps: as §1
Experiment [14] relates to Macrophomina phaseolina. Kind of experiment: Antifungal activity against Rhizoctonia bataticola assessed as growth inhibition at 62.5 ug/ml by poisoned food technique. In outline: as §2
Experiment [15] has as its system Macrophomina phaseolina. Kind of experiment: Antifungal activity against Rhizoctonia bataticola assessed as growth inhibition at 125 ug/ml by poisoned food technique. In outline:
as §2

Experiment [16] has as its system Macrophomina phaseolina. Kind of experiment: Antifungal activity against Rhizoctonia bataticola assessed as growth inhibition at 250 ug/ml by poisoned food technique. An outline of the steps: as §2
For experiment [17], the system named is Rhizoctonia solani. Kind of experiment: Antifungal activity against Rhizoctonia solani assessed as growth inhibition by poisoned food technique. As to conditions: read-out: ED50 (the source's name). In outline:
as §1

Experiment [18] deals with Rhizoctonia solani. Description: Antifungal activity against Rhizoctonia solani assessed as growth inhibition at 62.5 ug/ml by poisoned food technique. In outline:
as §2

The subject of experiment [19] is Rhizoctonia solani. Description: Antifungal activity against Rhizoctonia solani assessed as growth inhibition at 125 ug/ml by poisoned food technique. An outline of the steps:
as §2

Experiment [20] concerns Rhizoctonia solani. Description: Antifungal activity against Rhizoctonia solani assessed as growth inhibition at 250 ug/ml by poisoned food technique. An outline of the steps:
as §2

Experiment [21] has as its system Athelia rolfsii. Kind of experiment: Antifungal activity against Athelia rolfsii assessed as growth inhibition by poisoned food technique. As to conditions: Agroathelia rolfsii; read-out: ED50 (the source's name). An outline of the steps:
as §1

Experiment [22] relates to Athelia rolfsii. Description: Antifungal activity against Athelia rolfsii assessed as growth inhibition at 62.5 ug/ml by poisoned food technique. To be noted: Agroathelia rolfsii. In outline: as §2
Experiment [23] concerns Athelia rolfsii. Description: Antifungal activity against Athelia rolfsii assessed as growth inhibition at 125 ug/ml by poisoned food technique. As to conditions: Agroathelia rolfsii. In outline: as §2
Experiment [24] concerns Athelia rolfsii. Description: Antifungal activity against Athelia rolfsii assessed as growth inhibition at 250 ug/ml by poisoned food technique. To be noted: Agroathelia rolfsii. In outline:
as §2

The structures appear in SMILES notation. In brackets after ≈: the same amount, converted by molar mass.

For `COc1cc(C)c(C(=O)O)c(O)c1C`, the EC50 in [1] came to 73.8 µg/mL (≈ 376 µM); in experiment [5], 71.1 µg/mL (≈ 362 µM); in [9], 106 µg/mL (≈ 541 µM); in experiment [13], 74.5 µg/mL (≈ 380 µM); in experiment [17] it was 50.6 µg/mL (≈ 258 µM); in experiment [21], 116 µg/mL (≈ 589 µM). Also, the inhibition (usually the share of the control response that was lost under treatment) at 62.5 µg/mL in [2] was 33%; in experiment [6], 28.4%; in experiment [10], 23.7%; in experiment [14], 39.4%; in experiment [18], 50%; in experiment [22] it was 28.4%. In addition, the inhibition at 125 µg/mL in experiment [3] turned out to be 61.4%; in experiment [7] it was 67.7%; in [11], 46.5%; in experiment [15], 56.4%; in [19], 70.6%; in experiment [23] it was 44.3%. Besides, the inhibition at 250 µg/mL is 83.8% in experiment [4]; 79.3% in [8]; 58% in experiment [12]; 68% in experiment [16]; 82% in experiment [20]; 53% in experiment [24].
With `CC(=O)C1=C(O)C=C2Oc3c(C)c(O)c(C(C)=O)c(O)c3C2(C)C1=O` (racemic) [(+/-)-ISOUSNIC ACID], the EC50 in experiment [1] was determined as 71 µg/mL (≈ 206 µM); in experiment [5] it was 62.3 µg/mL (≈ 181 µM); in [9], 70.9 µg/mL (≈ 206 µM); in experiment [13], 70.4 µg/mL (≈ 204 µM); in [17] it was 64.6 µg/mL (≈ 188 µM); in [21] it was 69.6 µg/mL (≈ 202 µM). Moreover, the inhibition at 62.5 µg/mL was 35.1% in [2]; 46.1% in [6]; 33.4% in experiment [10]; 29.3% in experiment [14]; 35.2% in experiment [18]; 32.8% in experiment [22]. The inhibition at 125 µg/mL amounted to 66.2% in [3]; 53.2% in experiment [7]; 63.3% in experiment [11]; 69.1% in experiment [15]; 73.1% in experiment [19]; 66.1% in experiment [23]. Also, the inhibition at 250 µg/mL in [4] amounted to 72.1%; in experiment [8] it was 75.4%; in experiment [12], 81%; in experiment [16], 87.2%; in [20], 86.4%; in experiment [24], 84%.
As for `C=C1C(=O)OC(CCCCCCCCCCCCC)C1C(=O)O` (racemic) [(+/-)-Protolichesterinic acid], the EC50 in [1] turned out to be 16.1 µg/mL (≈ 49.5 µM); in experiment [5], 57.1 µg/mL (≈ 176 µM); in [9], 55.7 µg/mL (≈ 172 µM); in experiment [13], 77.6 µg/mL (≈ 239 µM); in experiment [17], 23.1 µg/mL (≈ 71.2 µM); in experiment [21] it was 61.4 µg/mL (≈ 189 µM). Also, the inhibition at 62.5 µg/mL is 78.3% in [2]; 44.3% in experiment [6]; 44.3% in experiment [10]; 28.3% in experiment [14]; 67% in experiment [18]; 39.3% in experiment [22]. Also, the inhibition at 125 µg/mL in experiment [3] turned out to be 90%; in experiment [7], 72.3%; in experiment [11] it was 78%; in experiment [15] it was 50%; in experiment [19] it was 77%; in experiment [23], 72.2%. Moreover, the inhibition at 250 µg/mL in experiment [4] was found to be 100%; in experiment [8], 80.3%; in experiment [12] it was 90.3%; in experiment [16] it was 89.3%; in experiment [20] it was 83.3%; in [24] it was 90%.
